E coli WT exp: E. coli BW25113 growth inhibition, expanded screen; 98,000 compounds, 0.15% hits; OD600 absorbance; AID 710; growth inhibition, % at 100 µM;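 active = growth inhibition above about 50% at one test dose, limit read from the data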;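 also: growth measured after 20 h incubation at 37 °C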
PostGolgi ctrl: inhibits growth of the yeast control strain; efflux-deficient yeast background strain, growth absorbance A615, 16 h; inhibition, % at 10 µM; 98,000 compounds, 5% hits; AID 738
Ecoli tolC: E. coli tolC mutant growth inhibition. growth inhibition, % at 10 µM (by protocol). E. coli BW25113 tolC mutant growth, OD615. 65,000 compounds, 2.2% hits;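 active = growth inhibition at or above a cutoff equal to the mean over every tested compound plus 3 SD, cut at about 60% in these data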;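 also: growth measured after 20 h incubation at 37 °C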
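Test system: tolC-deleted E. coli BW25113 | Medium: LB with kanamycin 50 µg/mL | Compound dosing: Single concentration, 10 µM final per compound | Schedule: 37 °C, 20 h exposure | Measured by: OD at 615 nm | Evaluation: Percent growth inhibition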
EphB4 antag: antagonists of human EphB4-ephrin-B2 interaction. 97,000 compounds, 0.15% hits. P54760. AID 720. EphB4 LBD / TNYL-RAW-Alexa532 peptide, fluorescence polarization. inhibition, % at 7 µM;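 active = inhibition above the screen-wide mean inhibition plus 3 SD, cut at about 15% in these data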;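 also: 0% = DMSO wells and 100% = excess unlabeled TNYL-RAW peptide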
PostGolgi yeast: growth inhibition of a yeast mutant, post-Golgi transport screen. post-Golgi transport phenotypic cell assay. inhibition, % at 10 µM. 98,000 compounds, 0.9% hits. AID 739;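 also: yeast cells grown in 1536-well plates; yeast grown about 18 h at 30C before absorbance read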
* hit, by the source's call; · = not tested or not shown. This is a sample that favours compounds with a hit; in the whole collection about 6% have one here. Rule as the data show it, unless noted: active = inhibition above about 30%; inactive = the rest.

SMILES | E coli WT exp | PostGolgi ctrl | Ecoli tolC | EphB4 antag | PostGolgi yeast
COCC(=O)n1nc(NCc2ccc(OC)cc2)nc1NCc1ccc(OC)cc1 | 0 | 87* | 10 | 2 | 49*
CCOC(=O)c1cc(C(C)(C)C)oc1CNC(=O)c1c(C)oc2c1CCCC2 | · | · | · | -13 | ·
Cc1ccc(NC(=O)CSc2nnc(-c3ccc(S(=O)(=O)N4CCCC4)cc3)o2)cc1C | 0 | -2 | 0 | 1 | -6
O=C(CN1CCOCCOCCOCC1)Nc1ccccc1 | 2 | 1 | · | 10 | -4
COC(=O)c1cc2sc(Cl)cc2n1CC(=O)NCC1CCCO1 (centres undefined) | 6 | 36* | · | 1 | 6
Cc1cccc(Nc2nc(-c3cccs3)cs2)n1 | · | · | · | -1 | ·
c1ccc(Cc2cc(-c3ccccc3)on2)cc1 | · | · | · | 5 | ·
O=C(NC1(C(F)(F)F)C(=O)Nc2c1c(=O)[nH]c(=O)n2Cc1ccco1)C1CCCCC1 (centres undefined) | 0 | -4 | -1 | -2 | 14
CSc1nc2nccc(-c3ccc(Cl)cc3)n2n1 | -7 | 40* | · | -2 | -1
O=C(CSc1cn(CCNC(=O)c2cccs2)c2ccccc12)NC1CCCC1 | -5 | 10 | · | -5 | -8
O=C(CSc1nnnn1C1CCCCC1)Nc1nc2c(s1)CCCC2 | 3 | 12 | 98* | 0 | 18
CCCCn1c(SCC(=O)Nc2nc(C)cs2)nnc1-c1cccnc1 | 1 | 39* | -10 | -1 | -5
Cc1cccc(-n2ncc3c(N4CCN(c5nc(C)cc(C)n5)CC4)ncnc32)c1 | · | · | -12 | · | ·
Cc1cc(C(=O)N2CCN(Cc3ccccc3)CC2)on1 | 12 | -1 | · | 0 | -3
CCOC(=O)c1cnc(SC)nc1Nc1cccc(F)c1 | -1 | -21 | -1 | -2 | 18
O=C(CCC(=O)OCC(=O)c1ccc(Cl)cc1Cl)Nc1cccc2cccnc12 | 4 | 38* | · | -7 | 2
O=C(c1ccccc1)N1CCC(c2nc3c(nnn3Cc3ccco3)c(=O)[nH]2)CC1 | -1 | 1 | · | 7 | -3
O=C(Nc1ccccc1-c1nnc(SCc2ccccc2Cl)o1)c1ccccc1 | -15 | 5 | · | 4 | -5
CC1(C(=O)NC23CC4CC(CC(C4)C2)C3)CC1(Cl)Cl (centres undefined) | -6 | 34* | · | 2 | -1
Nc1cc(C(=O)OCC(=O)N2CCCC2)ccc1Cl | 5 | 32* | -11 | -2 | 6
COCCNC(=O)CSc1nc2cc(OC)c(OC)cc2c(=O)n1Cc1ccc(OC)cc1 | -3 | 46* | -15 | 3 | 5
Cc1cc(N)n2ncc(-c3cccc(Br)c3)c2n1 | 6 | 33* | 14 | 3 | 0
O=c1c2c3nc4ccccc4nc3n(/N=C/c3cccs3)c2ncn1-c1ccccc1 | · | · | 28 | · | ·
CCOc1cc(C2C(C(=O)OC(C)C)=C(C)N=C3SCCC(=O)N32)ccc1OC(C)=O (centres undefined) | 3 | 39* | -8 | 5 | -1
Cc1cc2cc(C(c3nnnn3C3CCCC3)N(Cc3cccnc3)Cc3ccco3)c(=O)[nH]c2cc1C (centres undefined) | -16 | 8 | · | -7 | -5
SMILES | E coli WT exp | PostGolgi ctrl | Ecoli tolC | EphB4 antag | PostGolgi yeast
Cc1ccccc1Nc1nc(CSc2nnnn2-c2ccccc2)cs1 | -9 | 4 | · | -3 | -11
Cc1ccc(CNC(=O)C2CC(c3cccc([N+](=O)[O-])c3)=NO2)o1 (centres undefined) | 11 | 3 | · | 3 | -5
Cc1ccccc1Cn1ccc(NC(=O)c2cnn3c2NC(c2ccccc2)CC3C(F)(F)F)n1 (centres undefined) | -6 | 37* | · | -6 | 11
Cc1cc(=O)[nH]c(-n2nc(C)cc2C)n1 | 57* | -6 | 75* | -7 | -3
CCOc1cc(Br)ccc1S(=O)(=O)NCc1ccccc1 | 11 | 2 | · | 1 | -2
N#CC1=C(N)OC2=C(C(=O)CCC2)C12CCC1(CC2)OCCO1 | -1 | 46* | -18 | -2 | -7
O=C(Nc1ccnc(-c2cccnc2)n1)c1cccc(Cl)c1Cl | 0 | 14 | · | 0 | 1
N#CC1=C(SCC(=O)c2cc3ccccc3oc2=O)NC(=O)C(C#N)C12CCCC2 (centres undefined) | -2 | 8 | 61* | 0 | 9
Cc1[nH]nc2c1/C(=N/O)CC(c1ccccc1)C2 (centres undefined) | 13 | -1 | · | 3 | -1
CCCn1c(SCC(N)=O)nc2c(c1=O)C1(CCCC1)Cc1ccccc1-2 | 1 | 44* | 6 | 4 | 3
